In one assay the test system is L1210. Put plainly: Cytotoxicity against mouse L1210 cells after 48 hrs by Coulter counting method. It counts as functional, cell-based. The conditions noted are these: L1210, 48 h. The gist of the method: (§1)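 (5–7.5) × 10⁴ tumour cells per well with test compound. Proliferation ran 48 h for L1210 and 72 h for CEM and HeLa, at 37 °C in humidified CO₂. Cells counted in a Coulter counter. IC50 taken as the concentration that inhibited cell proliferation by 50%.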

The subject of another assay is HeLa. Put plainly: Cytotoxicity against human HeLa cells after 72 hrs by Coulter counting method. It counts as functional, cell-based. The essentials:
as §1

The test system of a further assay is CCRF-CEM. Briefly: Cytotoxicity against human CEM cells after 72 hrs by Coulter counting method. It counts as cell-based. The essentials:
as §1

The next assay has as its system REH. Briefly: Cytotoxicity against human REH cells after 48 to 72 hrs. It counts as functional, cell-based. The essentials:
(§2)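 REH and K562 cells at 0.5 × 10⁵ cells/ml, given 0–10 μM compound, with a DMSO vehicle control. Read at 48 and 72 h by trypan blue dye exclusion (cells precultured 24 h before dosing) and by MTT. Three independent experiments, MTT in duplicate.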

The next assay concerns K562. Briefly: Cytotoxicity against human K562 cells after 48 to 72 hrs. Type of assay: functional, cell-based. The gist of the method: as §2

In ChEMBL document CHEMBL3351601, “2-(4-Chlorobenzyl)-6-arylimidazo[2,1-b][1,3,4]thiadiazoles: synthesis, cytotoxic activity and mechanism of action” (Eur J Med Chem, 2014) one finds IC50 data, which are given here for 37 compounds.

In general, IC50 refers to the concentration at which inhibition is half-maximal. Higher therefore signals a need for much substance.

With `N#CSc1c(-c2ccccc2)nc2sc(Cc3ccc(Cl)cc3)nn12`, the figures for the IC50 in the assay with L1210, in the assay on HeLa and with CCRF-CEM were 24 µM, 12 µM and 14 µM, respectively.

For the compound `COc1ccc(-c2cn3nc(Cc4ccc(Cl)cc4)sc3n2)cc1`, the IC50 in the assay on L1210 is 38 µM; in the assay on HeLa, more than 250 µM; in the assay with CCRF-CEM, more than 250 µM.

As for `Clc1ccc(Cc2nn3c(Br)c(-c4ccc(Br)cc4)nc3s2)cc1`, the figures for the half-maximal inhibitory concentration (IC50) with L1210, in the assay with HeLa and in the assay on CCRF-CEM were more than 250 µM, 188 µM and 238 µM, respectively.

Turning to `O=[N+]([O-])c1ccc(-c2nc3sc(Cc4ccc(Cl)cc4)nn3c2Br)cc1`, the results for the IC50 with L1210, with HeLa and in the assay with CCRF-CEM were 94 µM, more than 250 µM and 73 µM, respectively.

In the case of `Cc1ccc(-c2cn3nc(Cc4ccc(Cl)cc4)sc3n2)cc1`, the IC50 with L1210, with HeLa and with CCRF-CEM was more than 250 µM each time.

For the compound `O=Cc1c(-c2ccc(Cl)cc2)nc2sc(Cc3ccc(Cl)cc3)nn12`, the IC50 in the assay on L1210 stood at 15 µM; with HeLa, 16 µM; with CCRF-CEM it was 5.8 µM.

For `N#CSc1c(-c2ccc(Cl)cc2)nc2sc(Cc3ccc(Cl)cc3)nn12`, the IC50 is 49 µM in the assay with L1210, 20 µM in the assay on HeLa and 30 µM in the assay on CCRF-CEM.

As for `Cc1ccc(-c2nc3sc(Cc4ccc(Cl)cc4)nn3c2C=O)cc1`, the IC50 in the assay on L1210 came out at 23 µM; in the assay with HeLa it was 21 µM; in the assay with CCRF-CEM, 17 µM.

Consider `Fc1ccc(-c2nc3sc(Cc4ccc(Cl)cc4)nn3c2Br)cc1`, for which the IC50 in the assay on L1210, with HeLa and with CCRF-CEM was more than 250 µM throughout.

`Clc1ccc(Cc2nn3c(Br)c(-c4ccccc4)nc3s2)cc1`: the IC50 with L1210, in the assay on HeLa and with CCRF-CEM was more than 250 µM in each case.

Consider `O=c1oc2ccccc2cc1-c1cn2nc(Cc3ccc(Cl)cc3)sc2n1`, for which the IC50 with L1210, in the assay on HeLa and in the assay on CCRF-CEM was more than 10 µM in each case.

Take `Clc1ccc(Cc2nn3c(Br)c(-c4ccc(Cl)cc4)nc3s2)cc1`: the IC50 in the assay on L1210, in the assay on HeLa and in the assay on CCRF-CEM was more than 250 µM throughout.

With `N[C@@H](Cc1ccc(N(CCCl)CCCl)cc1)C(=O)O` [MELPHALAN], the IC50 in the assay with CCRF-CEM amounted to 1.4 µM.

Consider `Clc1ccc(Cc2nn3cc(-c4ccc(Cl)cc4)nc3s2)cc1`, for which the IC50 was more than 250 µM with L1210, 95 µM in the assay on HeLa and more than 250 µM in the assay with CCRF-CEM.

For the compound `Clc1ccc(Cc2nn3cc(-c4ccc(Br)cc4)nc3s2)cc1`, the IC50 in the assay with L1210, with HeLa and in the assay with CCRF-CEM was more than 250 µM each time.

On to `Clc1ccc(Cc2nn3c(Br)c(-c4ccc(Cl)cc4Cl)nc3s2)cc1`, for which the results for the IC50 in the assay with L1210, in the assay on HeLa and in the assay with CCRF-CEM were 31 µM, 118 µM and 106 µM, respectively.

As to `O=Cc1c(-c2ccc(Cl)cc2Cl)nc2sc(Cc3ccc(Cl)cc3)nn12`, the figures for the 50% inhibitory concentration (IC50) with L1210, in the assay on HeLa and in the assay with CCRF-CEM were 82 µM, 64 µM and 79 µM, respectively.

As to `Clc1ccc(Cc2nn3cc(-c4ccc(Cl)cc4Cl)nc3s2)cc1`, the half-maximal inhibitory concentration (IC50) with L1210 was 247 µM; with HeLa, 109 µM; in the assay on CCRF-CEM, more than 250 µM.

`O=Cc1c(-c2ccc(Br)cc2)nc2sc(Cc3ccc(Cl)cc3)nn12`: the half-maximal inhibitory concentration (IC50) with L1210 turned out to be 4.6 µM; with HeLa it was 4.2 µM; in the assay on CCRF-CEM, 4 µM.

With `Cc1ccc(-c2nc3sc(Cc4ccc(Cl)cc4)nn3c2SC#N)cc1`, the 50% inhibitory concentration (IC50) in the assay on L1210 was 32 µM; in the assay on HeLa, 22 µM; with CCRF-CEM, 22 µM.

As for `Clc1ccc(Cc2nn3cc(-c4ccccc4)nc3s2)cc1`, the IC50 in the assay on L1210, in the assay with HeLa and in the assay on CCRF-CEM was more than 250 µM in each case.

With `N#CSc1c(-c2ccc(Br)cc2)nc2sc(Cc3ccc(Cl)cc3)nn12`, the IC50 in the assay with L1210 stood at 81 µM; in the assay on HeLa it was 22 µM; in the assay with CCRF-CEM, 61 µM.

Regarding `COc1ccc(-c2nc3sc(Cc4ccc(Cl)cc4)nn3c2Br)cc1`, the results for the IC50 with L1210, in the assay on HeLa and in the assay with CCRF-CEM were 63 µM, 66 µM and 58 µM, respectively.

Take `COc1ccc(-c2nc3sc(Cc4ccc(Cl)cc4)nn3c2C=O)cc1`: the half-inhibitory concentration (IC50) in the assay on L1210 amounted to 5.3 µM; with HeLa it was 6 µM; in the assay with CCRF-CEM, 3.8 µM.

Consider `Fc1ccc(-c2cn3nc(Cc4ccc(Cl)cc4)sc3n2)cc1`, for which the IC50 in the assay on L1210, in the assay with HeLa and in the assay with CCRF-CEM was more than 250 µM each time.

Consider `O=[N+]([O-])c1ccc(-c2cn3nc(Cc4ccc(Cl)cc4)sc3n2)cc1`, for which the IC50 with L1210 is 214 µM; with HeLa, more than 250 µM; in the assay on CCRF-CEM, more than 250 µM.

Consider `Cc1ccc(-c2nc3sc(Cc4ccc(Cl)cc4)nn3c2Br)cc1`, for which the 50% inhibitory concentration (IC50) in the assay on L1210, with HeLa and with CCRF-CEM was more than 250 µM in each case.

On to `c1ccc([C@H]2CN3CCSC3=N2)cc1` [LEVAMISOLE], for which the half-inhibitory concentration (IC50) was 206 µM with L1210, 250 µM with HeLa and more than 250 µM in the assay on CCRF-CEM.

With `O=Cc1c(-c2ccc([N+](=O)[O-])cc2)nc2sc(Cc3ccc(Cl)cc3)nn12`, the half-maximal inhibitory concentration (IC50) in the assay with L1210 worked out at 15 µM; in the assay on HeLa, 17 µM; in the assay on CCRF-CEM, 13 µM.

On to `N#CSc1c(-c2ccc(Cl)cc2Cl)nc2sc(Cc3ccc(Cl)cc3)nn12`, for which the half-inhibitory concentration (IC50) in the assay on L1210 was 49 µM; in the assay with HeLa it was 18 µM; with CCRF-CEM it was 46 µM.

For the compound `O=Cc1c(-c2ccc(F)cc2)nc2sc(Cc3ccc(Cl)cc3)nn12`, the half-inhibitory concentration (IC50) with L1210 came to 20 µM; in the assay with HeLa, 20 µM; with CCRF-CEM, 17 µM.

Regarding `O=c1oc2ccccc2cc1-c1nc2sc(Cc3ccc(Cl)cc3)nn2c1Br`, the IC50 in the assay on L1210 came to 5.2 µM; in the assay with HeLa, 4.5 µM; with CCRF-CEM, 3.7 µM.

Consider `N#CSc1c(-c2ccc(F)cc2)nc2sc(Cc3ccc(Cl)cc3)nn12`, for which the half-maximal inhibitory concentration (IC50) with L1210 was 23 µM; in the assay on HeLa it was 20 µM; in the assay with CCRF-CEM, 24 µM.

Regarding `COc1ccc(-c2nc3sc(Cc4ccc(Cl)cc4)nn3c2SC#N)cc1`, the IC50 with L1210 came out at 16 µM; in the assay with HeLa it was 9 µM; in the assay on CCRF-CEM it was 10 µM.

As to `N#CSc1c(-c2ccc([N+](=O)[O-])cc2)nc2sc(Cc3ccc(Cl)cc3)nn12`, the IC50 was 50 µM in the assay on L1210, 16 µM in the assay with HeLa and 20 µM with CCRF-CEM.

As to `O=Cc1c(-c2ccccc2)nc2sc(Cc3ccc(Cl)cc3)nn12`, the IC50 in the assay on L1210 turned out to be 20 µM; in the assay with HeLa it was 45 µM; in the assay on CCRF-CEM it was 22 µM.

For the compound `N#CSc1c(-c2cc3ccccc3oc2=O)nc2sc(Cc3ccc(Cl)cc3)nn12`, the half-inhibitory concentration (IC50) in the assay with L1210 was determined as 1.3 µM; in the assay with REH, 6.2 µM; with HeLa it was 1 µM; with K562, 3.1 µM; in the assay on CCRF-CEM it was 1.4 µM.
